What was measured:
Aromatase [1] = target: T1, Aromatase (Homo sapiens, UniProt P11511); assay: Inhibition of Cytochrome P450 19A1 at 0.25 uM
T1 sequence (P11511 whole entry): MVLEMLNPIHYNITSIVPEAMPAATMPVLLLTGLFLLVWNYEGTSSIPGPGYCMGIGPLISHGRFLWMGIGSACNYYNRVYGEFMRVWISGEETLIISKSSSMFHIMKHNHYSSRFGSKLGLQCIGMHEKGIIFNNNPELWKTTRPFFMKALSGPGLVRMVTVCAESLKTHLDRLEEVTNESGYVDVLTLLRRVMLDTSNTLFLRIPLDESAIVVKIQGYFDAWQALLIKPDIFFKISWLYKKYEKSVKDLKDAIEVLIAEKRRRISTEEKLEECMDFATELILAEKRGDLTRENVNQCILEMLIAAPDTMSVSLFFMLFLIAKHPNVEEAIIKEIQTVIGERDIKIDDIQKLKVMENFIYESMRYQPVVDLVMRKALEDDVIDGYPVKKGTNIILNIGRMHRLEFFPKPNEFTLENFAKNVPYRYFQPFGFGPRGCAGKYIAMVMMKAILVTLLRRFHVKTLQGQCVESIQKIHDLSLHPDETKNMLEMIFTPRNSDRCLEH
Summary of the method: (§1)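 Aromatase source was lyophilized human placental microsomes, measured by tritiated water release. The substrate was 0.25 μM [1-³H]androstenedione (83% of the tritium in the β position), about 5 times the Km for this enzyme preparation. Inhibitor was tested at 0.25 μM or 1.25 μM with buffer and cofactors for 15 min. Ethyl acetate stopped the reaction.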

Aromatase [2] = target: T1, Aromatase; assay: Inhibition of Cytochrome P450 19A1 at 1.25 uM; summary of the method: as §1

CC(=O)c1ccc(S[C@@H]2CC3=CC(=O)CC[C@]3(C)[C@H]3CC[C@]4(C)C(=O)CC[C@H]4[C@H]23)cc1
inhibition at 0.25 µM (Aromatase [1]): 55.7%
inhibition at 1.25 µM (Aromatase [2]): 84.4%

CCN(CC)c1ccc(S[C@@H]2CC3=CC(=O)CC[C@]3(C)[C@H]3CC[C@]4(C)C(=O)CC[C@H]4[C@H]23)cc1
inhibition at 0.25 µM (Aromatase [1]): 11.7%
inhibition at 1.25 µM (Aromatase [2]): 53.2%

C[C@]12CCC(=O)C=C1C[C@@H](SC1CCCCC1)[C@@H]1[C@@H]2CC[C@]2(C)C(=O)CC[C@@H]12
inhibition at 0.25 µM (Aromatase [1]): 18.5%
inhibition at 1.25 µM (Aromatase [2]): 32.2%

C[C@]12CCC(=O)C=C1C[C@@H](Sc1ccc(Cl)cc1)[C@@H]1[C@@H]2CC[C@]2(C)C(=O)CC[C@@H]12
inhibition at 0.25 µM (Aromatase [1]): 56.5%
inhibition at 1.25 µM (Aromatase [2]): 83.4%

COc1ccc(S[C@@H]2CC3=CC(=O)CC[C@]3(C)[C@H]3CC[C@]4(C)C(=O)CC[C@H]4[C@H]23)cc1
inhibition at 0.25 µM (Aromatase [1]): 7.93%
inhibition at 1.25 µM (Aromatase [2]): 36.7%

C[C@]12CCC(=O)C=C1C[C@@H](Sc1cccc(N)c1)[C@@H]1[C@@H]2CC[C@]2(C)C(=O)CC[C@@H]12
inhibition at 0.25 µM (Aromatase [1]): 39.9%
inhibition at 1.25 µM (Aromatase [2]): 73.3%

C[C@]12CCC(=O)C=C1C[C@@H](SCc1ccccc1)[C@@H]1[C@@H]2CC[C@]2(C)C(=O)CC[C@@H]12
inhibition at 0.25 µM (Aromatase [1]): 33.5%
inhibition at 1.25 µM (Aromatase [2]): 69.8%

C[C@]12CCC(=O)C=C1C[C@@H](Sc1ccc(N)cc1)[C@@H]1[C@@H]2CC[C@]2(C)C(=O)CC[C@@H]12
inhibition at 0.25 µM (Aromatase [1]): 51.6%
inhibition at 1.25 µM (Aromatase [2]): 85%

C[C@]12CCC(=O)C=C1C[C@@H](Sc1ccccc1)[C@@H]1[C@@H]2CC[C@]2(C)C(=O)CC[C@@H]12
inhibition at 0.25 µM (Aromatase [1]): 62.7%
inhibition at 1.25 µM (Aromatase [2]): 66.8%

C[C@]12CCC(=O)C=C1C[C@@H](Sc1ccc(Br)cc1)[C@@H]1[C@@H]2CC[C@]2(C)C(=O)CC[C@@H]12
inhibition at 0.25 µM (Aromatase [1]): 47.3%
inhibition at 1.25 µM (Aromatase [2]): 80.8%

C[C@]12CCC(=O)C=C1C[C@@H](Sc1ccc(F)cc1)[C@@H]1[C@@H]2CC[C@]2(C)C(=O)CC[C@@H]12
inhibition at 0.25 µM (Aromatase [1]): 55.3%
inhibition at 1.25 µM (Aromatase [2]): 74.1%

C[C@]12CCC(=O)C=C1C[C@@H](Sc1ccc(I)cc1)[C@@H]1[C@@H]2CC[C@]2(C)C(=O)CC[C@@H]12
inhibition at 0.25 µM (Aromatase [1]): 45%
inhibition at 1.25 µM (Aromatase [2]): 83.7%

Cc1ccc(S[C@@H]2CC3=CC(=O)CC[C@]3(C)[C@H]3CC[C@]4(C)C(=O)CC[C@H]4[C@H]23)cc1
inhibition at 0.25 µM (Aromatase [1]): 7.83%
inhibition at 1.25 µM (Aromatase [2]): 24.9%
